Bioassay records: PubChem, several laboratories
GalR3 antag: human GalR3 antagonism; O60755; HEK293 GalR3-CNG cAMP membrane potential fluorescence; galR3 body fused to GalR1 C-terminus; inhibition, % at 3 µM; actives 0.44% (n = 360,000);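 active = inhibition above the screen-wide average plus 3 SD, cut at about 13% in these data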;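 note: forskolin and galanin both at EC90 stimulate the cells; cAMP rise reported by CNG channel membrane potential dye signal; 0% = forskolin plus galanin with DMSO and 100% = forskolin alone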
GAA850 FXN act: increases GAA850 frataxin promoter reporter activity; actives 0.56% (n = 360,000); activation, % at 6 µM; HEK293 lucGAA850 FXN promoter luciferase reporter, 24 h; percent of 10 µM SAHA response;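 active = activation above the average of all compounds screened plus 3 SD, cutoff fixed separately per campaign, cut at about 7.5% in these data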;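 note: 0% = DMSO wells and 100% = 10 µM SAHA wells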
V-ATPase pH: alters yeast V-ATPase proton transport; response, % at 10 µM; S. cerevisiae, pHLuorin cytosolic pH fluorescence; AID 504577; actives 0.37% (n = 350,000); in the data active = response mostly above about 7.3%, no sharp cut-off; inactive = mostly below about 5.4%; note: actives read high
NR2E3 ag-1: human photoreceptor-specific nuclear receptor agonism; Q9Y5X4; CHO-S Gal4-NCOR/VP16-NR2E3 two-hybrid, luciferase; inhibition of corepressor binding, % at 3.98 µM; actives 0.35% (n = 360,000); AID 602229;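 active = inhibition above the mean of all tested compounds plus 3 SD, cut at about 70% in these data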;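 note: 0% = DMSO with NR2E3 transfected cells and 100% = cells lacking NR2E3 construct; higher means lower luciferase signal from less NR2E3 corepressor binding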
Target sequence (Q9Y5X4 whole entry, looked up, the tested form may be a part): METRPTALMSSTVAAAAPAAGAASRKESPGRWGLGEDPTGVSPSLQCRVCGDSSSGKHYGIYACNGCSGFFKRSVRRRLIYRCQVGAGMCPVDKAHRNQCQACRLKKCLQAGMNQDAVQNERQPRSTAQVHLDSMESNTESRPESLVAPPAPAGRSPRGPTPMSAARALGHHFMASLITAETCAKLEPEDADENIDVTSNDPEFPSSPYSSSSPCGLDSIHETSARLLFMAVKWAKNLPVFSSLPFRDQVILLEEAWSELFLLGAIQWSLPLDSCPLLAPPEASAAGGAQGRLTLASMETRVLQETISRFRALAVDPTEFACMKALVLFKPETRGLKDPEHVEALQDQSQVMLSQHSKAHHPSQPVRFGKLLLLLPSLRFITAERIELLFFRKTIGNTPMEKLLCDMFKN
HIV Env fusion: inhibitors of HIV Env-mediated cell fusion; HeLa-JRFL Env/CEM21 cell fusion, luciferase; AID 651610; actives 1.1% (n = 360,000); inhibition, % at 12.3 µM;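 active = mean replicate inhibition score of at least 50 and every replicate individually at or above 50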;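 note: 0% = plate neutral controls and 100% = maraviroc near 300 nM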
NR2E3 ag-2: NR2E3 (human) agonism; Q9Y5X4; GST-NR2E3/biotin-RetCOR TR-FRET, 1536-well; inhibition of corepressor binding, % at 4.78 µM; actives 0.12% (n = 320,000);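 active = percent inhibition above the cutoff of mean plus 3 SD of all tested compounds, set per screening campaign, cut at about 20% in these data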;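 note: 0% = DMSO wells and 100% = biotin wells as full block of FRET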
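Test system – NR2E3–RetCOR corepressor complex · Quantity – NR2E3 fusion 1.35 nM · Buffer or medium – Tris pH 7.5 · Incubation – Compound–protein incubation for 5 h at 4 °C · Technique – TR-FRET, Eu(K)-anti-GST donor, streptavidin-D2 acceptor, ex 340, em 617/671 nm · Evaluation – percent inhibition of 671/617 nm emission ratio versus biotin and DMSO controls · Plate – 1536-well format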
GAA30 FXN cntr: counter-screen for GAA850 frataxin promoter activators: GAA30 promoter activation; AID 588350; activation, % at 6 µM; shares compounds with GAA850 FXN act; HEK293 lucGAA30 FXN promoter luciferase, 24 h; DMSO = 0%, 5 µM ipriflavone = 100%; actives 66% (n = 1,900);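 active = mean activation above the mean of solvent-only control wells plus 3 SD, cut at about 22% in these data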;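 note: counterscreen of GAA850 promoter hits where activity marks nonselective or luminescence artifacts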
FXN GAA850 conf: GAA850 FXN promoter activation confirmation | shares compounds with GAA850 FXN act | HEK293 lucGAA850 FXN promoter luciferase reporter, 24 h; 100% = activation by SAHA | activation, % at 6 µM | actives 86% (n = 1,900) | AID 588351;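 active = mean activation above a set limit taken from the primary screen, cut at about 8% in these data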;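 note: 0% = DMSO wells and 100% = 10 µM SAHA wells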
* = called active by the depositor; ? = inconclusive; . = no result given; [ ] = dose if it differs, or a comment. The list is not random: actives were taken first. Their share in the collection is about 2.2%.

SMILES	GalR3 antag	GAA850 FXN act	V-ATPase pH	NR2E3 ag-1	HIV Env fusion	NR2E3 ag-2	GAA30 FXN cntr	FXN GAA850 conf
CCc1nc2ccc(C(=O)NCCOc3ccc(OC)cc3)cn2c1N(CC)Cc1ccc(OC)c(OC)c1	-4	8.4*	.	-5	?	.	5	4
COCc1cc(C)nc(SCC(=O)c2ccc(O)c(O)c2)c1C#N	2	10*	-1	-29	.	0	40*	18*
O=C(NC1CCCC1)C(c1ccsc1)N(Cc1ccccc1)C(=O)Cc1cccs1 (stereo not given)	-13	14*	.	1	.	-2	14	19*
Cc1ccc(/C=N/NC(=O)c2cccs2)cc1[N+](=O)[O-]	2	8.3*	-2	-65	-309	-2	103*	42*
O=C(N/N=C/c1ccccn1)c1ccc(Br)cc1	-9	23*	5	0	.	-3	-105	-31
Cn1c(CS(=O)Cc2c(Cl)cccc2Cl)nnc1SCc1c(Cl)cccc1Cl (stereo not given)	-6	10*	-1	19	.	1	25*	9.3*
Oc1cccc(/C=N/N=C/c2cccc(O)c2O)c1O	0	8.9*	-2	-16	-58	2	37*	18*
C[C@@H]1CN(C(=O)OC(C)(C)C)CCN1c1ccc(N2CC[C@H](O)C2)c(C#N)c1	0	.	.	.	-27	.	.	.
COc1ccc(/C=C/C(=O)Nc2ccc(-n3nncc3-c3ccc(OC)c(OC)c3)cc2)cc1OC	-2	8.9*	1	-1	-14	0	23*	17*
C[C@@H]1CN([C@@H](C)CO)C(=O)c2cc(C#Cc3ccncc3)cnc2O[C@@H]1CN(C)S(=O)(=O)c1ccccc1F	.	.	.	.	36[16.7 µM]	.	.	.
Cc1cccc(NC(=O)Nc2cccc(F)c2)n1	-3	4	0	-38	.	-3	.	.
Cc1noc(C)c1S(=O)(=O)N(C)C[C@H]1Oc2ccc(NC(=O)CCCN(C)C)cc2C(=O)N([C@@H](C)CO)C[C@H]1C	.	.	.	.	-4[16.7 µM]	.	.	.
COc1cc(C(=O)NCC2CCCO2)ccc1OCc1ccc(Cl)cc1 (stereo not given)	3	0	0	16	.	-3	.	.
CC(=O)Cn1nnc2sc3c(c2c1=O)CCC(C(C)(C)C)C3 (stereo not given)	-9	8.2*	6	-109	-29	-1	119*	45*
C[C@@H]1CCCCO[C@H](CN(C)C)[C@@H](C)CN([C@H](C)CO)C(=O)c2cc(NC(=O)Nc3ccc(F)cc3)ccc2O1	.	.	.	.	-2[16.7 µM]	.	.	.
C[C@@H]1CCCCO[C@@H](CN(C)Cc2ccc(C(F)(F)F)cc2)[C@H](C)CN([C@@H](C)CO)C(=O)c2cc(NS(=O)(=O)c3ccc(F)cc3)ccc2O1	.	.	.	.	11[16.7 µM]	.	.	.
Cc1ccc(S(=O)(=O)c2ccc(C)cc2)cc1	-4	-2	5	-6	.	1	.	.
Cc1nc(NC(=O)c2oc3ccccc3c2C)sc1C(=O)N(C)C	-7	7.8*	-1	-140	-34	1	112*	36*
COc1ccccc1CNC(=O)C[C@@H]1C[C@@H]2c3cc(NC(=O)NC4CCCC4)ccc3O[C@@H]2[C@H](CO)O1	.	.	.	.	6[16.7 µM]	.	.	.
Cc1ccsc1/C=C/c1ccc2ccccc2n1	-4	6	0	-153	-158	1	.	.
COc1ccc2nc(N3CCN(C(=O)C4COc5ccccc5O4)CC3)sc2c1 (stereo not given)	-4	9.0*	1	-117	-214	6	104*	32*
